Assay outcomes: PubChem, several laboratories
Calb FLC: affects C. albicans growth with fluconazole | C. albicans CaCi-2 (fluconazole-resistant clinical isolate) + fluconazole, Alamar Blue growth, 48 h | growth inhibition, % (concentration not given with the values) | 0.57% of 300,000 active | AID 1979;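 active = growth inhibition above about 58% in most replicates, limit read from the data, passing the limit was not always enough; inconclusive = exactly half the replicates above a set limit; inactive = most replicates below a set limit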;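 note: all wells also contain fluconazole at 8 µg/ml as a sub-toxic cotreatment; 0% = median of DMSO wells and 100% = median of geldanamycin control wells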
PolyA inhibitor: blocks polyadenylation in yeast reporter cells. S. cerevisiae SKY197-pL101 polyadenylation reporter, beta-gal luminescence; efflux-impaired pdr1/pdr3 knockout yeast; score 100 = 6 SD above DMSO. activity score, % at 12 µM. 0.02% of 300,000 active. AID 1875;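 active = lowest replicate activity score at least 50, where 100 means six control SD above control mean; inconclusive = lowest score under 50 but half or more replicates reach 50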;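 note: yeast exposed to compound for 9 h at 30 °C; higher score means more reporter readthrough which indicates perturbed polyadenylation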
NALP3 yeast inh: inhibitors of NALP3 inflammasome in yeast; Yeast reconstituted NLRP3/ASC/caspase-1, beta-gal luminescence, 24 h; inhibition, % at 10 µM; 0.39% of 330,000 active;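 active = inhibition of 50% or more; inactive = inhibition below 50%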;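 note: plate controls were induced DMSO wells for no effect and uninduced yeast grown without galactose for full effect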
Lmaj promast: Leishmania major promastigote growth inhibition; Leishmania major promastigotes, resazurin fluorescence viability; inhibition, % at 10 µM; 9% of 200,000 active; in the data active = inhibition above about 50%;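 note: promastigotes grown with compound for 44 hours at 28 °C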
T cruzi inh: T. cruzi replication inhibition. T. cruzi beta-gal in NIH3T3, luminescence, 90 h. inhibition, % (no concentration beside the values). 1.4% of 300,000 active;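 active = mean inhibition across valid replicates above about 55%, limit read from the data; inconclusive = mean below that limit but half or more replicates reach it; inactive = mean below it, under half of replicates reach it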;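 note: signal also drops with host cell toxicity which is not excluded here; 0% = plate median of DMSO wells and 100% = zero luminescence signal; higher percent means less beta-gal luminescence so fewer parasites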
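Assay system: NIH/3T3 host cells with β-galactosidase reporter T. cruzi; input: 5,000 host fibroblasts per well; compound: single 50 nL compound addition per well in DMSO; timing: ≥90 h infection period, 3 h prior cell attachment; measured by: GalScreen β-gal luminescence, detergent lysis, 60 min; evaluation: percent inhibition of parasite-derived β-gal signal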
NALP1 yeast inh: inhibitors of NALP1 inflammasome in yeast | S. cerevisiae NALP1/ASC/caspase-1 growth, X-gal OD620, 72 h | 0.61% of 280,000 active | inhibition, % at 10 µM; in the data active = inhibition mostly above about 24%, no sharp cut-off; inactive = mostly below about 32%
* hit, by the source's call; ? = inconclusive; · = no result shown. The full list was thinned out, with hits kept by preference.

SMILES	Calb FLC	PolyA inhibitor	NALP3 yeast inh	Lmaj promast	T cruzi inh	NALP1 yeast inh
O=S(=O)(Nc1cc(F)ccc1F)c1cccc2nonc12	12	-15	2	·	7	1
CC(=O)N/C(=C\c1ccccc1)C(=O)OCC(=O)N(C)C1CCS(=O)(=O)C1 (configuration not stated)	·	·	24	·	·	·
Cc1cc(C)cc(N(CC(=O)N2CCn3c2nc2ccccc23)S(=O)(=O)c2c(C)noc2C)c1	-7	-13	-8	-1	-20	-6
CCC1CCCCN1S(=O)(=O)c1ccc(C(=O)Nc2nnc(-c3ccccc3Cl)o2)cc1 (configuration not stated)	11	-9	-7	99*	-25	2
COc1ccc(/C=C/CN2CCCC(CCC(=O)NCc3ccc(F)c(F)c3)C2)cc1 (configuration not stated)	-7	-8	16	81*	68*	11
Cc1nc(NC2=NCN(CCc3ccccc3)CN2)nc2ccccc12	·	·	·	·	·	37*
OCC1(Cc2ccccc2C(F)(F)F)CCN(Cc2ccc3c(c2)CCO3)CC1	5	-4	7	90*	14	7
O=S(=O)(CCC1CCCCN1)c1ccccc1 (configuration not stated)	-3	6	10	·	-10	8
CCC(=O)NC(c1ccc(OC)cc1)c1cc(Cl)c2cccnc2c1O (configuration not stated)	104*	-6	14	98*	?	-17
CCCC(=O)OCCNc1cc(Sc2nc3ccccc3[nH]2)c2nonc2c1[N+](=O)[O-]	-6	13	20	53*	18	33
COc1cc(CN2CCCC(CCC(=O)NCc3ccc(C)o3)C2)cc2c1OCO2 (configuration not stated)	-2	6	17	0	69*	8
COC(=O)CNC(c1ccccc1)c1cc(Br)ccc1NC(=O)CCN1CCOCC1 (configuration not stated)	-10	1	26	100*	68*	·
O=C(CSc1ncccn1)Nc1ncc(C(F)(F)F)cc1Cl	4	5	2	-3	-7	10
Cc1ccc(C)c(CNC(=O)Nc2ccccc2)c1	-21	1	25	·	4	18
CCN1C/C(=C/c2ccc(N3CCOCC3)cc2)C(=O)/C(=C/c2ccc(N3CCOCC3)cc2)C1	1	-2	·	100*	-6	40
CCOC(=O)c1[nH]c2ccc(F)cc2c1NC(=O)CN1CCc2cc(OC)c(OC)cc2C1	0	-8	22	0	18	16
O=C(Nc1ccc2c(c1)nc1n2CCN(Cc2ccccc2)C1)NC1CCCCC1	6	11	-7	1	3	1
COC(=O)c1ccc(CSc2nc3c(c(=O)n2-c2ccc(Br)cc2)SCC3)o1	?	-10	21	98*	?	-3
COc1cccc(CNC(=O)CCC2CCCN(C/C=C/c3ccccc3OC)C2)c1 (configuration not stated)	-8	3	-2	31	66*	19
N#C/C(=C\c1ccc(OC(=O)c2cccs2)cc1)c1nc2ccccc2[nH]1	71	-3	23	32	2	21
OCCNCCCOc1cc(Cl)ccc1Cl	-9	1	25	10	2	20
Oc1c(C(Nc2cccc(C(F)(F)F)c2)c2cccnc2)ccc2cccnc12 (configuration not stated)	96*	22	13	100*	?	26
CC(C)=CCC/C(C)=C/CCC(C)NCCN1CCNCC1 (configuration not stated)	-10	5	15	101*	20	5
CCC(C)(C)n1nnnc1C(c1ccc(C)cc1)N1CCSCC1 (configuration not stated)	16	5	10	5	0	30
COc1ccc(C)cc1S(=O)(=O)N1CCN(C/C=C/c2ccccc2)CC1	·	·	-29	·	·	·
SMILES	Calb FLC	PolyA inhibitor	NALP3 yeast inh	Lmaj promast	T cruzi inh	NALP1 yeast inh
O=C(OC(C(=O)NC1CCCC1)c1cccnc1)C1=Cc2ccccc2OC1 (configuration not stated)	-2	-4	-3	94*	1	6
CCN(CCO)C(=O)CC(c1ccccc1)c1cc(Br)ccc1O (configuration not stated)	7	4	2	50*	-9	-7
O=C(Cc1ccc(F)cc1)N1CCC2(CC1)NCCc1[nH]cnc12	20	4	19	·	-1	16
CC1C/C(=C/c2ccccn2)C(=O)/C(=C/c2ccccn2)C1 (configuration not stated)	27	-60	28	100*	58*	1
Cn1c2c(c3ccccc31)CCN1CCC[C@]21c1ccccc1	-11	10	10	·	39	28
CN(C)c1cc[n+](CC(=O)c2ccc(Br)cc2)cc1	?	10	2	3	-4	7
COc1ccc(N2C(=O)CC(N3CCC(c4nc5ccccc5[nH]4)CC3)C2=O)cc1 (configuration not stated)	-3	-10	-10	-3	-12	11
COC(=O)c1ccc(-c2ccco2)n1Cc1nc(-c2ccc(OC)c(OC)c2)oc1C	-1	16	-9	66*	50	14
Cc1nn(CCCC(=O)Nc2cc(Oc3ccccc3)cc([N+](=O)[O-])c2)c(C)c1[N+](=O)[O-]	23	8	-4	99*	43	20
Cn1c(SCC(=O)NCC2CCCO2)nnc1-c1ccc(Cl)cc1 (configuration not stated)	·	·	19	·	·	·
CCCCc1c(O)cc(C)[nH]c1=O	-2	3	11	·	-9	26
CCOc1ccc2nc(NC(=O)c3cccc(-c4cc5ccccc5oc4=O)c3)sc2c1	9	-2	·	-1	30	17
Cn1c(=O)c2cc(S(=O)(=O)Nc3cc(C(=O)O)cc(C(=O)O)c3)ccc2n(C)c1=O	27	7	10	-9	-20	2
C/C(=N\NC(=O)COc1ccc(C)cc1Br)c1cc([N+](=O)[O-])cs1	-5	-15	21	59*	?	4
Cc1ccc(NC(=O)C2CCN(S(=O)(=O)c3c(C)noc3C)CC2)cc1C	-16	-3	-15	99*	23	12
COc1ccc(OC)c(Nc2nc(-c3sc(NC(=O)C(C)(C)C)nc3C)cs2)c1	7	9	10	93*	4	-27
O=C1C=CC(=O)N1CCCCCCN1C(=O)C=CC1=O	·	·	·	-4	·	112*
O=C(Nc1ccc(Oc2ccccc2)cc1)c1cnc2n(c1=O)CCS2	-1	18	30	-11	-5	12
Clc1ccc(/C(Cc2nc3ccccc3[nH]2)=N\Nc2ccccc2)cc1	-45	14	31	43	40	28*
